pIC50: −log10 of the molar value. Activity calls are given as the source filed them. The calls are words filed in the database; no cut-off is given here.
Key:
[1] = tested on: HepG2; test: Cytotoxicity against human HepG2 cells by MTT assay; format: functional, cell-based
Outline: (§1)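 Cells grown in DMEM with 10% FBS, penicillin and streptomycin at 37 °C under 5% CO₂. Seeded at 5 × 10³ per 100 µl per well and exposed to compound at 0.5–50 µM for 72 h. MTT (5 mg/ml) added for 5 h, formazan dissolved in DMSO, absorbance read at 490 nm. IC₅₀ is the concentration giving 50% growth inhibition; means of three independent determinations.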

[2] = tested on: HepG2; test: Cell cycle arrest in human HepG2 cells assessed as accumulation at G2 phase at 50 uM after 36 hrs by FACSan flow cytometry; format: functional
Outline: (§2)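 Cells were treated for 36 h, then washed twice in ice-cold PBS and fixed overnight in 70% ethanol at 4 °C. They were resuspended at 5 × 10⁵/ml in propidium iodide (50 µg/ml in 0.1% sodium citrate, 0.03% v/v Nonidet P-40) and held 30 min on ice. DNA-content histograms were read by FACScan flow cytometry, with sub-G₀ scored as apoptotic.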

[3] = tested on: HeLa; test: Growth inhibition of human HeLa cells after 72 hrs by MTT assay; format: functional, cell-based; outline: as §1
[4] = Growth inhibition of human CNE2 cells after 72 hrs by MTT assay; format: functional, cell-based; conditions: CNE-2, 72 h; outline: as §1
[5] = tested on: HepG2; test: Cell cycle arrest in human HepG2 cells assessed as accumulation at G2 phase at 10 uM after 36 hrs by FACSan flow cytometry; format: functional; outline: as §2
[6] = tested on: HepG2; test: Cell cycle arrest in human HepG2 cells assessed as accumulation at S phase at 10 uM after 36 hrs by FACSan flow cytometry; format: functional; outline: as §2
[7] = tested on: HepG2; test: Cell cycle arrest in human HepG2 cells assessed as accumulation at subG0 phase at 5 uM after 36 hrs by FACSan flow cytometry; format: functional; outline: as §2
[8] = tested on: MCF7; test: Growth inhibition of human MCF7 cells after 72 hrs by MTT assay; format: functional, cell-based; conditions: MCF7, 72 h; outline: as §1
[9] = tested on: HepG2; test: Cell cycle arrest in human HepG2 cells assessed as accumulation at subG0 phase at 25 uM after 36 hrs by FACSan flow cytometry; format: functional; outline: as §2
[10] = tested on: HepG2; test: Induction of apoptosis in human HepG2 cells assessed as increase in […] mRNA expression after 26 hrs by RT-PCR; format: functional, cell-based
Outline: (§3)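 HepG-2 cells treated at 0, 5, 10, 25 and 50 µM for 26 h. cDNA made from 1 µg total RNA and amplified for Bcl-2 and Bax over 30 cycles (98 °C 15 s, 57 °C 10 s, 72 °C 35 s), with GAPDH as control. Results expressed as fold change relative to control.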

[11] = tested on: HepG2; test: Induction of apoptosis in human HepG2 cells assessed as decrease in Bcl2 mRNA expression after 26 hrs by RT-PCR; format: functional, cell-based; outline: as §3
[12] = tested on: HepG2; test: Cell cycle arrest in human HepG2 cells assessed as accumulation at S phase at 5 uM after 36 hrs by FACSan flow cytometry; format: functional; outline: as §2
[13] = tested on: HepG2; test: Induction of apoptosis in human HepG2 cells assessed as caspase 8 activation at 50 uM after 2 to 24 hrs; format: functional, cell-based
Outline: (§4)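 HepG-2 cells were treated for 0, 2, 4, 8, 14 and 24 h. Lysates were made on ice and cleared at 20,000g, 4 °C, and protein was measured by Bradford. 0.1 mg protein was incubated 2 h at 37 °C with Ac-DEVD-pNA (caspase-3), Ac-IETD-pNA (caspase-8) or Ac-LEHD-pNA (caspase-9), and pNA release was read at 405 nm.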

[14] = tested on: HepG2; test: Cell cycle arrest in human HepG2 cells assessed as accumulation at subG0 phase at 50 uM after 36 hrs by FACSan flow cytometry; format: functional; outline: as §2
[15] = tested on: HepG2; test: Cell cycle arrest in human HepG2 cells assessed as accumulation at subG0 phase at 10 uM after 36 hrs by FACSan flow cytometry; format: functional; outline: as §2
[16] = Growth inhibition of human CNE1 cells after 72 hrs by MTT assay; format: functional, cell-based; conditions: CNE; outline: as §1
[17] = tested on: HepG2; test: Cell cycle arrest in human HepG2 cells assessed as accumulation at G1 phase at 10 uM after 36 hrs by FACSan flow cytometry; format: functional; outline: as §2
[18] = tested on: HepG2; test: Cell cycle arrest in human HepG2 cells assessed as accumulation at G2 phase at 5 uM after 36 hrs by FACSan flow cytometry; format: functional; outline: as §2
[19] = tested on: HepG2; test: Cell cycle arrest in human HepG2 cells assessed as accumulation at G1 phase at 5 uM after 36 hrs by FACSan flow cytometry; format: functional; outline: as §2
[20] = tested on: HepG2; test: Induction of apoptosis in human HepG2 cells assessed as caspase 9 activation at 50 uM after 2 to 24 hrs; format: functional, cell-based; outline: as §4
[21] = tested on: HepG2; test: Cell cycle arrest in human HepG2 cells assessed as accumulation at S phase at 25 uM after 36 hrs by FACSan flow cytometry; format: functional; outline: as §2
[22] = tested on: HepG2; test: Cell cycle arrest in human HepG2 cells assessed as accumulation at S phase at 50 uM after 36 hrs by FACSan flow cytometry; format: functional; outline: as §2
[23] = tested on: HepG2; test: Cell cycle arrest in human HepG2 cells assessed as accumulation at G1 phase at 25 uM after 36 hrs by FACSan flow cytometry; format: functional; outline: as §2
[24] = tested on: HepG2; test: Cell cycle arrest in human HepG2 cells assessed as accumulation at G1 phase at 50 uM after 36 hrs by FACSan flow cytometry; format: functional; outline: as §2
[25] = tested on: HepG2; test: Induction of apoptosis in human HepG2 cells assessed as change in cellular morphology at 10 uM after 36 hrs […]; format: functional, cell-based
[26] = tested on: HepG2; test: Induction of apoptosis in human HepG2 cells assessed as caspase 3 activation at 50 uM after 2 to 24 hrs; format: functional, cell-based; outline: as §4
[27] = tested on: HepG2; test: Cell cycle arrest in human HepG2 cells assessed as accumulation at G2 phase at 25 uM after 36 hrs by FACSan flow cytometry; format: functional; outline: as §2
[28] = tested on: HepG2; test: Induction of apoptosis in human HepG2 cells assessed as DNA fragmentation at 10 uM after 36 hrs by agarose gel electrophoresis; format: functional, cell-based
Outline: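 HepG-2 cells (1 × 10⁶) exposed to 0, 5, 10, 25 and 50 µM for 36 h, then trypsinized and lysed in 10 mM Tris–HCl pH 7.4, 10 mM EDTA, 0.5% Triton X-100 and proteinase K (200 µg/ml). DNA isolated by organic extraction, run on 2% agarose and stained with ethidium bromide to detect laddering.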

Work on COc1ccccc1-c1cc(=O)c2cc(C(C)C)ccc2o1 yielded a pIC50 [1] of 5.27.

With COc1cc(-c2cc(=O)c3cc(C(C)C)ccc3o2)cc(OC)c1OC the pIC50 [1] was 5.44.

With CC(C)c1ccc2oc(-c3ccccc3)cc(=O)c2c1 the pIC50 [1] was 5.19.

In the case of CC(C)c1ccc2oc(-c3ccc([N+](=O)[O-])cc3)cc(=O)c2c1, the pIC50 [1] was < 4.30.

For CC(C)c1ccc2oc(-c3cccc([N+](=O)[O-])c3)cc(=O)c2c1, the pIC50 [1] was < 4.30.

CC(C)c1ccc2oc(C3CCCCC3)cc(=O)c2c1 gave a pIC50 [1] of 4.74.

Work on CC(C)c1ccc2oc(C3CCCC3)cc(=O)c2c1 yielded a pIC50 [1] of 5.07.

COc1cc(OC)cc(-c2cc(=O)c3cc(Cl)ccc3o2)c1 showed an Activity [2] of 5.69%, a pIC50 [3] of 5.52 and a pIC50 [1] of 5.96. The pIC50 [4] was 4.89, the Activity [5] was 13.47% and the Activity [6] was 13.32%. The Activity [7] was 21.54%, the pIC50 [8] was 5.13 and the Activity [9] was 55.83%. For the same molecule, the Activity [10] was “Active”, the Activity [11] was “Dose-dependent effect” and the Activity [12] was 20.32%. The Activity [13] was “Active”, the Activity [14] was 79.32% and the Activity [15] was 34.54%. It also gave a pIC50 [16] of 4.98, an Activity [17] of 38.67% and an Activity [18] of 16.47%. The Activity [19] was 41.67%, the Activity [20] was “Active” and the Activity [21] was 9.32%. The Activity [22] was 3.47%, the Activity [23] was 23.38% and the Activity [24] was 11.52%. The Activity [25] was “Active”, the Activity [26] was “Active” and the Activity [27] was 11.47%. The Activity [28] was “Active”.

In the case of O=c1cc(C2CCCC2)oc2c1ccc1ccccc12, the pIC50 [1] was 5.21.

Work on O=c1cc(C2CCCCC2)oc2c1ccc1ccccc12 yielded a pIC50 [1] of 5.54.

Molecule O=c1cc(C2CCCCC2)oc2ccc(Cl)cc12 has a pIC50 [1] of 4.70.

Work on COc1cccc(-c2cc(=O)c3cc(C(C)C)ccc3o2)c1 yielded a pIC50 [1] of 5.68.

For COc1ccc(-c2cc(=O)c3cc(C(C)C)ccc3o2)cc1, the pIC50 [1] was 5.00.

Molecule O=c1cc(C2CCCC2)oc2ccc(Cl)cc12 has a pIC50 [1] of 4.87.

— ChEMBL document CHEMBL1221296, “New synthetic flavone derivatives induce apoptosis of hepatocarcinoma cells” (Bioorg Med Chem, 2010)
